{"data": "Results of several laboratories", "effect on": "metabolic stability", "host": "mouse", "note": "Lines come from different studies, so protocols differ."}
{"Structure (SMILES)": "Cc1c(C)n(Cc2cccc(OC(C)(C)C(=O)O)c2)c2ccc(C(=O)N[C@@H](C)c3ccc(C(C)(C)C)cc3)cc12", "matrix": "liver microsomes", "half-life [min]": "> 60"}
{"Structure (SMILES)": "O=c1c2c([nH]c3cc(OCc4ccc(OC(F)(F)F)cc4)ccc13)CCCC2", "matrix": "liver microsomes", "concentration": "1 µM", "pH": "pH 7.4", "half-life [min]": "> 60"}
{"Structure (SMILES)": "C=CCn1c(=O)c2cnc(Nc3ccc(N4CCN(C)CC4)cc3)nc2n1-c1ccc2c(n1)[C@@](O)(CC)CC2", "matrix": "hepatocytes", "half-life [min]": 91}
{"Structure (SMILES)": "O=C(O)Cc1ccccc1Nc1c(Cl)cccc1Cl", "matrix": "liver microsomes", "half-life [min]": 44.4}
{"Structure (SMILES)": "O=c1c2cccc(Oc3ccc(OC(F)(F)F)cc3)c2[nH]c2cc(Cl)cc(F)c12", "matrix": "liver microsomes", "concentration": "1 µM", "pH": "pH 7.4", "half-life [min]": "> 60"}
{"Structure (SMILES)": "Cc1cc(-c2ccnc3[nH]cc(F)c23)cc(F)c1[C@@]1(O)[C@H](C)CN(C(=O)CN)C[C@@H]1C", "matrix": "liver microsomes", "half-life [min]": 84.1}
{"Structure (SMILES)": "CC(C)(C)OC(=O)N1CCC(Oc2ccc3c(=O)c4c(F)cc(Cl)cc4[nH]c3c2)C1 (stereo not shown)", "matrix": "liver microsomes", "concentration": "1 µM", "pH": "pH 7.4", "half-life [min]": "> 60"}
{"Structure (SMILES)": "O=c1c2cc(Cl)ccc2[nH]c(=S)n1Cc1cccnc1", "matrix": "liver microsomes", "concentration": "1 µM", "pH": "pH 7.4", "half-life [min]": 27}
{"Structure (SMILES)": "O=C1CCC(N2Cc3cc(C4CCN(Cc5ccccc5)CC4)ccc3C2=O)C(=O)N1 (stereo not shown)", "matrix": "liver microsomes", "concentration": "1 µM", "half-life [min]": "> 60"}
{"Structure (SMILES)": "COCC(=O)OCc1cc2[nH]c(=S)n(Cc3cccnc3)c(=O)c2cc1Cl", "matrix": "liver microsomes", "concentration": "1 µM", "pH": "pH 7.4", "half-life [min]": "< 5"}
{"Structure (SMILES)": "Cc1cc(-c2ccnc3[nH]cc(F)c23)cc(F)c1[C@@]1(O)[C@H](C)CN(C(C)C)C[C@@H]1C", "matrix": "liver microsomes", "half-life [min]": 1.5}
{"Structure (SMILES)": "Nc1nnc(-c2ccccc2O)cc1N1CCN(Cc2ccc(N3CCN(CCOc4cccc5c4C(=O)N(C4CCC(=O)NC4=O)C5=O)CC3)c(F)c2)CC1 (stereo not shown)", "matrix": "liver microsomes", "concentration": "1 mM", "half-life [min]": 46}
{"Structure (SMILES)": "O=c1c2c(F)cc(Cl)cc2[nH]c2cccc(Oc3ccc(OC(F)(F)F)cc3)c12", "matrix": "liver microsomes", "concentration": "1 µM", "pH": "pH 7.4", "half-life [min]": "> 60"}
{"Structure (SMILES)": "Cc1cc(-c2ccnc3[nH]cc(F)c23)cc(F)c1[C@@]1(O)[C@H](C)CNC[C@@H]1C", "matrix": "liver microsomes", "half-life [min]": 18.9}
{"Structure (SMILES)": "NS(=O)(=O)c1nnc(NC(=O)C2CCCC3(CCCCC3)C2)s1 (stereo not shown)", "matrix": "liver microsomes", "half-life [min]": 58.8}
{"Structure (SMILES)": "O=c1c2ccc(Oc3ccc(OC(F)(F)F)cc3)cc2[nH]c2ccc(F)c(Cl)c12", "matrix": "liver microsomes", "concentration": "1 µM", "pH": "pH 7.4", "half-life [min]": "> 60"}
{"Structure (SMILES)": "Cc1[nH]c(C)c(S(=O)(=O)Nc2ccc(C(F)(F)F)c(Cl)c2)c1C(=O)N(C)C", "matrix": "liver microsomes", "half-life [min]": 3.9}
{"Structure (SMILES)": "CN(C)CC(=O)OCc1cc2[nH]c(=S)n(Cc3cccnc3)c(=O)c2cc1Cl", "matrix": "liver microsomes", "concentration": "1 µM", "pH": "pH 7.4", "half-life [min]": "< 5"}
{"Structure (SMILES)": "NS(=O)(=O)c1nnc(NC(=O)CCC2CC3CCC2C3)s1 (stereo not shown)", "matrix": "liver microsomes", "half-life [min]": 46}
{"Structure (SMILES)": "COc1ccc(Cn2cc(CO[C@@H]3O[C@H]4[C@H](OC[C@H]4O)[C@H]3O)nn2)cc1", "matrix": "liver microsomes", "half-life [min]": 120}
{"Structure (SMILES)": "CCN(CC)CCOc1ccc2c(=O)c3c([nH]c2c1)CCCC3", "matrix": "liver microsomes", "concentration": "1 µM", "pH": "pH 7.4", "half-life [min]": "> 60"}
{"Structure (SMILES)": "O=c1c2cc(Cl)ccc2[nH]c(=S)n1Cc1ccc(-c2nnn[nH]2)nc1", "matrix": "liver microsomes", "concentration": "1 µM", "pH": "pH 7.4", "half-life [min]": "> 186"}
{"Structure (SMILES)": "Cc1cc(-c2ccnc3[nH]cc(F)c23)cc(F)c1[C@@]1(O)[C@H](C)CN(C2COC2)C[C@@H]1C", "matrix": "liver microsomes", "half-life [min]": 1.7}
{"Structure (SMILES)": "Cc1[nH]c(C)c(S(=O)(=O)Nc2ccc(C(F)(F)F)c(Cl)c2Cl)c1C(=O)N1CCC(F)(F)C1", "matrix": "liver microsomes", "half-life [min]": 44}
{"Structure (SMILES)": "CCN(CC)CCNC(=O)c1c(C)[nH]c(/C=C2\\C(=O)Nc3ccc(F)cc32)c1C", "matrix": "liver microsomes", "concentration": "1 µM", "half-life [min]": 12.6}
{"Structure (SMILES)": "COc1ccc(Oc2ccc3c(=O)c4c(F)cc(Cl)cc4[nH]c3c2)cc1", "matrix": "liver microsomes", "concentration": "1 µM", "pH": "pH 7.4", "half-life [min]": "> 60"}
{"Structure (SMILES)": "OCc1ccc(-c2nn(Cc3ccccc3)c3ccccc23)o1", "matrix": "hepatocytes", "half-life [min]": 1.89}
{"Structure (SMILES)": "C[C@@H]1CNC[C@H](C)[C@@]1(O)c1ccc(-c2ccnc3[nH]cc(F)c23)cc1F", "matrix": "liver microsomes", "half-life [min]": 30.1}
{"Structure (SMILES)": "O=C(Oc1coc(CSc2ncccn2)cc1=O)c1ccc([N+](=O)[O-])cc1", "matrix": "liver microsomes", "half-life [min]": "< 1"}
{"Structure (SMILES)": "O=c1c2c([nH]c3cc(Oc4ccc(OC(F)(F)F)cc4)c(F)cc13)CCCC2", "matrix": "liver microsomes", "concentration": "1 µM", "pH": "pH 7.4", "half-life [min]": 13.2}
{"Structure (SMILES)": "CCN(CC)CCNC(=O)c1c(C)[nH]c(/C=C2\\C(=O)Nc3ccc(F)cc32)c1C", "matrix": "liver microsomes", "half-life [min]": 17}
